Test results taken from ChEMBL document CHEMBL3286116, “Synthesis, biological evaluation and structure-activity correlation study of a series of imidazol-based compounds as Candida albicans inhibitors” (Eur J Med Chem, 2014).
Converted amounts (≈) assume the structure as drawn.

Experiments:
Candida albicans [1] = assay: Antifungal activity against Candida albicans PMC 1041R after 48 hrs by CLSI broth microdilution method; type: functional
Method in brief: (§1)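 Yeast CLSI broth microdilution (M27-A3). Compounds dissolved in DMSO at 100× the top test concentration, then diluted as serial two-fold dilutions in RPMI 1640 to final 0.125–64. Inoculum was 1.0–1.5 × 10^3 cells mL−1, incubated at 35 °C and read for growth at 48 h. MIC is the lowest concentration giving ≥50% growth inhibition versus growth control. Reported as the median of five replicates and as the geometric mean.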

Cryptococcus neoformans [2] = assay: Antifungal activity against Cryptococcus neoformans PMC 2103 after 72 hrs by CLSI broth microdilution method; type: functional; details: PMC 2103, 72 h
Method in brief: (§2)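 Cryptococcus neoformans tested by CLSI broth microdilution in RPMI 1640, with serial two-fold dilutions from DMSO stocks at 100× the top concentration, final 0.125–64. Inoculum was 1.0–1.5 × 10^3 cells mL−1 at 35 °C, with growth read at 72 h. MIC is the lowest concentration with ≥50% growth inhibition versus control. Median of five replicates, plus geometric mean.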

Candida albicans [3] = assay: Antifungal activity against Candida albicans ATCC 90028 after 48 hrs by CLSI broth microdilution method; type: functional; details: ATCC 90028, 48 h; method in brief: as §1
Nannizzia gypsea [4] = assay: Antifungal activity against Microsporum gypseum PMC 7331 after 72 hrs by CLSI broth microdilution method; type: functional; details: PMC 7331, 72 h
Method in brief: (§3)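 Dermatophytes tested by CLSI broth microdilution for filamentous fungi (M38-A2). Serial two-fold dilutions of DMSO-dissolved compound in RPMI 1640, final 0.125–64. Inoculum was 0.4–5 × 10^4 CFU mL−1, incubated at 35 °C and read at 72 h. MIC80 is the lowest concentration giving ≥80% growth inhibition versus growth control. Median of five replicates, plus geometric mean.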

Nakaseomyces glabratus [5] = assay: Antifungal activity against Candida glabrata PMC 0852R after 48 hrs by CLSI broth microdilution method; type: functional; method in brief: as §1
Candida albicans [6] = assay: Antifungal activity against Candida albicans PMC 1042R after 48 hrs by CLSI broth microdilution method; type: functional; method in brief: as §1
[7] = Cytotoxicity against human A549 cells after 48 hrs by MTT assay; type: cell-based
Method in brief: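 A549 cells (ATCC CCL-185) seeded at 2 × 10^4/well in phenol-red-free RPMI 1640 with 10% FBS, L-glutamine, penicillin and streptomycin, at 37 °C and 5% CO2. Exposed 48 h to DMSO-dissolved compounds (final 16–256; at least five concentrations, triplicate). MTT added for 3–4 h, crystals solubilized, OD read at 570 nm. CC50 taken versus the DMSO control. Mean ± SD of two independent experiments.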

Candida parapsilosis [8] = assay: Antifungal activity against Candida parapsilosis ATCC 22019 after 48 hrs by CLSI broth microdilution method; type: functional; details: Lodderomyces parapsilosis, ATCC 22019, 48 h; method in brief: as §1
Nannizzia gypsea [9] = assay: Antifungal activity against Microsporum gypseum DSM 3824 after 72 hrs by CLSI broth microdilution method; type: functional; details: DSM 3824, 72 h; method in brief: as §3
[10] = tested on: Trichophyton mentagrophytes; assay: Antifungal activity against Trichophyton mentagrophytes PMC 6503 after 72 hrs by CLSI broth microdilution method; type: functional; details: PMC 6503, 72 h; method in brief: as §3
[11] = tested on: Trichophyton mentagrophytes; assay: Antifungal activity against Trichophyton mentagrophytes PMC 6552 after 72 hrs by CLSI broth microdilution method; type: functional; details: PMC 6552, 72 h; method in brief: as §3
Cryptococcus neoformans [12] = assay: Antifungal activity against Cryptococcus neoformans DSM 11959 after 72 hrs by CLSI broth microdilution method; type: functional; details: DSM 11959, 72 h; method in brief: as §2
Nakaseomyces glabratus [13] = assay: Antifungal activity against Candida glabrata PMC 0851R after 48 hrs by CLSI broth microdilution method; type: functional; method in brief: as §1
Candida albicans [14] = assay: Antifungal activity against Candida albicans ATCC 20891 after 48 hrs by CLSI broth microdilution method; type: functional; details: ATCC 20891, 48 h; method in brief: as §1
Nakaseomyces glabratus [15] = assay: Antifungal activity against Candida glabrata PMC 0805 after 48 hrs by CLSI broth microdilution method; type: functional; details: PMC 0805, 48 h; method in brief: as §1
Candida albicans [16] = assay: Antifungal activity against Candida albicans PMC 1011 after 48 hrs by CLSI broth microdilution method; type: functional; details: PMC 1011, 48 h; method in brief: as §1
Cryptococcus neoformans [17] = assay: Antifungal activity against Cryptococcus neoformans PMC 2102 after 72 hrs by CLSI broth microdilution method; type: functional; details: PMC 2102, 72 h; method in brief: as §2
Candida parapsilosis [18] = assay: Antifungal activity against Candida parapsilosis DSM 11224 after 48 hrs by CLSI broth microdilution method; type: functional; details: Lodderomyces parapsilosis, DSM 11224, 48 h; method in brief: as §1
Pichia kudriavzevii [19] = assay: Antifungal activity against Candida krusei PMC 0613 after 48 hrs by CLSI broth microdilution method; type: functional; details: PMC 0613, 48 h; method in brief: as §1
Candida albicans [20] = assay: Antifungal activity against Candida albicans ATCC 24433 after 48 hrs by CLSI broth microdilution method; type: functional; details: ATCC 24433, 48 h; method in brief: as §1
Cryptococcus neoformans [21] = assay: Antifungal activity against Cryptococcus neoformans PMC 2107 after 72 hrs by CLSI broth microdilution method; type: functional; details: PMC 2107, 72 h; method in brief: as §2
[22] = tested on: Trichophyton mentagrophytes; assay: Antifungal activity against Trichophyton mentagrophytes PMC 6531 after 72 hrs by CLSI broth microdilution method; type: functional; details: PMC 6531, 72 h; method in brief: as §3
Candida tropicalis [23] = assay: Antifungal activity against Candida tropicalis DSM 11953 after 48 hrs by CLSI broth microdilution method; type: functional; details: DSM 11953, 48 h; method in brief: as §1
[24] = tested on: Trichophyton mentagrophytes; assay: Antifungal activity against Trichophyton mentagrophytes PMC 6515 after 72 hrs by CLSI broth microdilution method; type: functional; details: PMC 6515, 72 h; method in brief: as §3
Candida tropicalis [25] = assay: Antifungal activity against Candida tropicalis PMC 0910 after 48 hrs by CLSI broth microdilution method; type: functional; details: PMC 0910, 48 h; method in brief: as §1
Nakaseomyces glabratus [26] = assay: Antifungal activity against Candida glabrata PMC 0807 after 48 hrs by CLSI broth microdilution method; type: functional; details: PMC 0807, 48 h; method in brief: as §1
Pichia kudriavzevii [27] = assay: Antifungal activity against Candida krusei DSM 6128 after 48 hrs by CLSI broth microdilution method; type: functional; details: DSM 6128, 48 h; method in brief: as §1
Nakaseomyces glabratus [28] = assay: Antifungal activity against Candida glabrata PMC 0850R after 48 hrs by CLSI broth microdilution method; type: functional; method in brief: as §1
[29] = tested on: Trichophyton mentagrophytes; assay: Antifungal activity against Trichophyton mentagrophytes PMC 6509 after 72 hrs by CLSI broth microdilution method; type: functional; details: PMC 6509, 72 h; method in brief: as §3
Nakaseomyces glabratus [30] = assay: Antifungal activity against Candida glabrata PMC 0853R after 48 hrs by CLSI broth microdilution method; type: functional; method in brief: as §1
Candida albicans [31] = assay: Antifungal activity against Candida albicans ATCC 3153 after 48 hrs by CLSI broth microdilution method; type: functional; details: ATCC 3153, 48 h; method in brief: as §1
[32] = tested on: Trichophyton mentagrophytes; assay: Antifungal activity against Trichophyton mentagrophytes DSM 4870 after 72 hrs by CLSI broth microdilution method; type: functional; details: DSM 4870, 72 h; method in brief: as §3
Candida albicans [33] = assay: Antifungal activity against Candida albicans PMC 1040R after 48 hrs by CLSI broth microdilution method; type: functional; method in brief: as §1
Candida albicans [34] = assay: Antifungal activity against Candida albicans ATCC 10261 after 48 hrs by CLSI broth microdilution method; type: functional; details: ATCC 10261, 48 h; method in brief: as §1
Nannizzia gypsea [35] = assay: Antifungal activity against Microsporum gypseum PMC 7303 after 72 hrs by CLSI broth microdilution method; type: functional; details: PMC 7303, 72 h; method in brief: as §3
Candida albicans [36] = assay: Antifungal activity against Candida albicans ATCC 10231 after 48 hrs by CLSI broth microdilution method; type: functional; details: ATCC 10231, 48 h; method in brief: as §1
Candida albicans [37] = assay: Antifungal activity against Candida albicans ATCC 76615 after 48 hrs by CLSI broth microdilution method; type: functional; details: ATCC 76615, 48 h; method in brief: as §1
Cryptococcus neoformans [38] = assay: Antifungal activity against Cryptococcus neoformans PMC 2115 after 72 hrs by CLSI broth microdilution method; type: functional; details: PMC 2115, 72 h; method in brief: as §2
Cryptococcus neoformans [39] = assay: Antifungal activity against Cryptococcus neoformans PMC 2136 after 72 hrs by CLSI broth microdilution method; type: functional; details: PMC 2136, 72 h; method in brief: as §2
Cryptococcus neoformans [40] = assay: Antifungal activity against Cryptococcus neoformans PMC 2123 after 72 hrs by CLSI broth microdilution method; type: functional; details: PMC 2123, 72 h; method in brief: as §2
Cryptococcus neoformans [41] = assay: Antifungal activity against Cryptococcus neoformans PMC 2111 after 72 hrs by CLSI broth microdilution method; type: functional; details: PMC 2111, 72 h; method in brief: as §2

MIC50 (Candida albicans [1]): 8 µg/mL (≈ 18 µM) | MIC50 (Cryptococcus neoformans [2]): 4 µg/mL (≈ 8.98 µM) | MIC50 (Candida albicans [3]): 0.5 µg/mL (≈ 1.12 µM) | MIC80 (Nannizzia gypsea [4]): 2 µg/mL (≈ 4.49 µM) | MIC50 (Nakaseomyces glabratus [5]): 4 µg/mL (≈ 8.98 µM) | MIC50 (Candida albicans [6]): 4 µg/mL (≈ 8.98 µM) | MIC50 (Candida parapsilosis [8]): 1 µg/mL (≈ 2.25 µM) | MIC80 (Nannizzia gypsea [9]): 8 µg/mL (≈ 18 µM) | MIC80 [10]: 2 µg/mL (≈ 4.49 µM) | MIC80 [11]: 1 µg/mL (≈ 2.25 µM) | MIC50 (Cryptococcus neoformans [12]): 2 µg/mL (≈ 4.49 µM) | MIC50 (Nakaseomyces glabratus [13]): 8 µg/mL (≈ 18 µM) | MIC50 (Candida albicans [14]): 0.5 µg/mL (≈ 1.12 µM) | MIC50 (Nakaseomyces glabratus [15]): 1 µg/mL (≈ 2.25 µM) | MIC50 (Candida albicans [16]): 0.25 µg/mL (≈ 0.561 µM) | MIC50 (Cryptococcus neoformans [17]): 4 µg/mL (≈ 8.98 µM) | MIC50 (Candida parapsilosis [18]): 1 µg/mL (≈ 2.25 µM) | MIC50 (Pichia kudriavzevii [19]): 1 µg/mL (≈ 2.25 µM) | MIC50 (Candida albicans [20]): 1 µg/mL (≈ 2.25 µM) | MIC50 (Cryptococcus neoformans [21]): 4 µg/mL (≈ 8.98 µM) | MIC80 [22]: 8 µg/mL (≈ 18 µM) | MIC50 (Candida tropicalis [23]): 4 µg/mL (≈ 8.98 µM) | MIC80 [24]: 4 µg/mL (≈ 8.98 µM) | MIC50 (Candida tropicalis [25]): 4 µg/mL (≈ 8.98 µM) | MIC50 (Nakaseomyces glabratus [26]): 8 µg/mL (≈ 18 µM) | MIC50 (Pichia kudriavzevii [27]): 4 µg/mL (≈ 8.98 µM) | MIC50 (Nakaseomyces glabratus [28]): 8 µg/mL (≈ 18 µM) | MIC80 [29]: 8 µg/mL (≈ 18 µM) | MIC50 (Nakaseomyces glabratus [30]): 4 µg/mL (≈ 8.98 µM) | MIC50 (Candida albicans [31]): 0.5 µg/mL (≈ 1.12 µM) | MIC80 [32]: 8 µg/mL (≈ 18 µM) | MIC50 (Candida albicans [33]): 32 µg/mL (≈ 71.9 µM) | MIC50 (Candida albicans [34]): 0.5 µg/mL (≈ 1.12 µM) | MIC80 (Nannizzia gypsea [35]): 2 µg/mL (≈ 4.49 µM) | MIC50 (Candida albicans [36]): 0.5 µg/mL (≈ 1.12 µM) | MIC50 (Candida albicans [37]): 2 µg/mL (≈ 4.49 µM) | MIC50 (Cryptococcus neoformans [38]): 4 µg/mL (≈ 8.98 µM) | MIC50 (Cryptococcus neoformans [39]): 4 µg/mL (≈ 8.98 µM) | MIC50 (Cryptococcus neoformans [40]): 4 µg/mL (≈ 8.98 µM) | MIC50 (Cryptococcus neoformans [41]): 2 µg/mL (≈ 4.49 µM)
SMILES: O=C(OC(Cn1ccnc1)c1ccc(Cl)cc1)N1CCN(c2ccc(Cl)cc2)CC1 (stereo unspecified)
CC50 at 48 h [7]: 82.2 µg/mL (≈ 185 µM)
